# UCH37 DUB inh: inhibitors of human UCH37 deubiquitinase, primary screen, biochemical, Ub-AMC cleavage, fluorescence. Ubiquitin carboxyl-terminal hydrolase isozyme L5 (Homo sapiens), Q9Y5K5. purified proteasome/UCH37. inhibition, % (no concentration beside the values). 330,000 compounds, 0.33% hits;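 active = mean inhibition over replicate wells above about 20%, limit read from the data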;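 also: 0% = compound-free wells with enzyme and 100% = wells lacking proteasome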
# Target sequence (Q9Y5K5 whole entry, looked up): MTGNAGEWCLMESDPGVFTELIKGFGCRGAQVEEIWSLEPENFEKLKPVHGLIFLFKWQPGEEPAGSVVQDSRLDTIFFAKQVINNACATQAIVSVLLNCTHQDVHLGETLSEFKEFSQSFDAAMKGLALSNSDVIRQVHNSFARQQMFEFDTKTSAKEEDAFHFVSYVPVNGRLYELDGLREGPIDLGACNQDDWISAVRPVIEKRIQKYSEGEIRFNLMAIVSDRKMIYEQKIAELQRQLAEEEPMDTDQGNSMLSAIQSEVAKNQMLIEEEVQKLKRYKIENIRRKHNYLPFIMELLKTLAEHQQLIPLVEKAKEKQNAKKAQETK
#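 Material: human UCH37 enzyme supplied as purified proteasome complex / Amount: 0.15 nM proteasome as dispensed / Buffer or medium: pH 7.4 Tris-HCl (50 mM) with ovalbumin, ATP-MgCl2, DTT / Times: preincubation 30 min, reaction 25 min, room temperature / Technique: AMC fluorescence from Ub-AMC cleavage, excitation 355 nm, emission 460 nm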
# pPAFAH inh: pPAFAH enzyme inhibitors, primary screen, biochemical, fluorescence polarization, human. recombinant pPAFAH, FP-rhodamine probe fluorescence polarization. inhibition, % at 3.39 µM. 330,000 compounds, 1.5% hits. AID 463082, 2010;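 active = inhibition above the mean inhibition across the screen plus 3 SD, cut at about 25% in these data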;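 also: inhibitors block binding of the rhodamine activity-based probe so polarization drops; 0% = enzyme with DMSO and 100% = wells lacking pPAFAH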
# PAFAH2 FP inh: PAFAH2 enzyme inhibitors, primary screen, biochemical, fluorescence polarization, human | recombinant PAFAH2, FP-rhodamine activity probe | inhibition, % at 3.39 µM | 340,000 compounds, 0.99% hits;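 active = inhibition above the mean over all tested compounds plus 3 SD, cut at about 30% in these data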;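 also: inhibitors block probe labeling of enzyme so polarization drops; 0% = enzyme with DMSO and 100% = wells lacking PAFAH2 protein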
# NR3A LBD binder: binders of NR3A ligand-binding domain, primary screen, biophysical, differential scanning fluorimetry, uHTS | Glutamate receptor ionotropic, NMDA 3A (GRIN3A) ligand-binding domain | NR3A LBD differential scanning fluorimetry, Tm shift; 0% = protein alone, 100% = glycine-bound protein | Tm shift relative to glycine control, % at 25 µM | 340,000 compounds, 2.5% hits;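 active = melting temperature shift of at least 10% of the positive control shift, at one fixed dose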
# PAFAH1B3 inh: PAFAH1B3 enzyme inhibitors, primary screen, biochemical, fluorescence polarization, human. Platelet-activating factor acetylhydrolase IB subunit alpha1 (Homo sapiens), Q15102. recombinant PAFAH1B3, FP-rhodamine probe. inhibition, % at 3.39 µM. 340,000 compounds, 0.28% hits. AID 492972, 2010;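 active = inhibition above the screen-wide average of all tested compounds plus 3 SD, cut at about 25% in these data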;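 also: 0% = enzyme with DMSO only and 100% = wells lacking PAFAH1B3 protein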
# PAFAH1B2 FP inh: PAFAH1B2 enzyme inhibitors, primary screen, biochemical, fluorescence polarization, human | AID 492953, 2010 | 340,000 compounds, 1.2% hits | inhibition, % at 3.39 µM | recombinant PAFAH1B2, FP-rhodamine activity probe | Platelet-activating factor acetylhydrolase IB subunit alpha2 (Homo sapiens), P68402;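 active = inhibition above the mean of all tested compounds plus 3 SD, cut at about 24% in these data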;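 also: 0% = enzyme with DMSO and 100% = wells lacking PAFAH1B2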
# Target sequence (P68402 whole entry, looked up): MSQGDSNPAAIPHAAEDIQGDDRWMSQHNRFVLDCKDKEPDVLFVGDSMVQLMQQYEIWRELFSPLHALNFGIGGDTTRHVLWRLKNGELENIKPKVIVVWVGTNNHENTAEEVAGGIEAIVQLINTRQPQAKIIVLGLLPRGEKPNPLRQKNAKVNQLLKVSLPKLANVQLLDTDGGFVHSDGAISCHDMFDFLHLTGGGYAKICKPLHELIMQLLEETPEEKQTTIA
# Numbers without * were called inactive; x = no result shown. The list is not random: actives were taken first. Their share in the collection is about 4.8%.
SMILES,UCH37 DUB inh,pPAFAH inh,PAFAH2 FP inh,NR3A LBD binder,PAFAH1B3 inh,PAFAH1B2 FP inh
COc1ccc(C=NNc2cc(C)nc(N3CCOCC3)n2)c(OC)c1,-1.3,x,x,x,x,x
CN(/N=C/c1c[nH]c2ccccc12)c1cnn(-c2ccc(F)c(Cl)c2)c(=O)c1Cl,x,1.1,3.6,259.4*,-4.8,1.3
COC(=O)NN=Cc1cn(CC(C)COc2ccccc2)c2ccccc12 (stereo not given),-1.8,x,x,x,x,x
COc1ccc(NS(=O)(=O)c2cc(NC(=O)c3ccc(C)s3)ccc2N2CCOCC2)cc1,3.8,27.0*,-8.8,-2.9,-3.6,0.3
Cn1cccc1CC(=O)NN=Cc1ccc([N+](=O)[O-])cc1,9.3,x,x,x,x,x
COCc1nc(-c2ccc(-c3ccc(OC)cc3)nc2OC)no1,-333.4,8.2,8.4,30.9*,3.4,4.8
CCc1ccc(C2CC(c3ccc(C)cc3)Nc3nc(N)nn32)cc1 (stereo not given),-1.8,-6.9,3.3,-1.8,1.5,24.7*
COc1cc(/C=N/Nc2nc3c(c(=O)n(C)c(=O)n3C)n2Cc2ccccc2)ccc1OC(=O)c1ccco1,x,34.5*,2.0,3.5,14.8,0.3
COc1c(-c2ccc(O)c(O)c2)oc2cc(O)cc(O)c2c1=O,1.8,13.2,14.4,16.1*,24.1,7.8
O=C(Nc1ccc(Cl)cc1)/C(=C/c1cccc(O)c1)c1nc2ccccc2s1,-2.3,-9.0,-43.3,26.4*,-32.2,-18.5
Cc1cc(=O)[nH]c(-c2ccccc2O)n1,-19.7,0.6,7.3,1.0,-4.0,1.3
NC(=O)c1cccc(-c2cc(Nc3ccc(OC(F)(F)F)cc3)ncn2)c1,-2.9,-3.2,-41.3,25.1*,-15.9,1.8
O=[N+]([O-])c1cccc(-c2ccn[nH]2)c1,2.6,2.2,-0.4,1.9,11.8,-0.9
CC(Cn1nc([N+](=O)[O-])cc1C)=NNC(=O)c1ccc(O)cc1O,4.4,x,x,x,x,x
CCNc1nc(NCC)n2c(SCC(=O)Nc3cccc(Cl)c3)nnc2n1,2.1,2.0,-2.9,1.8,8.7,-5.7
Cn1c(=O)c2[nH]c(SCCN3CCCCC3)nc2n(C)c1=S,1.5,x,-1.5,15.1*,3.4,5.2
O=C(Nc1ccc(F)cc1)Nc1cccnc1,2.5,x,7.8,-3.2,14.6,1.2
Cc1cc(=O)[nH]c(N/N=C/c2cc(C)n(-c3ccccc3)c2C)n1,x,31.3*,0.9,-0.1,-1.6,1.9
COc1ccc(C)cc1NC(=O)Nc1cccc(C)c1,2.5,9.5,4.1,0.9,8.2,-1.6
COc1ccccc1NS(=O)(=O)c1ccc(C(N)=O)cc1,3.9,-2.5,-3.6,-2.4,1.4,2.7
Cc1ccc(O)c(N=Cc2cc(Cc3ccccc3)cc([N+](=O)[O-])c2O)c1,10.0,x,21.8,-9.1,10.7,34.5*
O=[N+]([O-])c1ccc(OS(=O)(=O)Cc2ccccc2)cc1,2.8,0.0,8.1,-1.5,-0.9,0.5
Cc1cc(=O)[nH]c(SCC(=O)Nc2cc(S(=O)(=O)N3CCCC3)ccc2Cl)n1,5.7,3.6,6.2,-0.5,1.8,2.9
Cc1cc(C(=O)OCC(=O)Nc2ccc(S(=O)(=O)N3CCOCC3)cc2)c(C)o1,0.0,3.2,0.8,2.7,-1.9,2.8
Cc1ccccc1N=Cc1cccc(O)c1O,2.0,31.8*,3.5,3.0,1.8,9.1
SMILES,UCH37 DUB inh,pPAFAH inh,PAFAH2 FP inh,NR3A LBD binder,PAFAH1B3 inh,PAFAH1B2 FP inh
O=C(Nc1nccs1)c1cccc(N2C(=O)c3cccc4c([N+](=O)[O-])ccc(c34)C2=O)c1,-4.4,-3.4,0.8,-1.0,24.3,13.2
N#CC1=C(S)N(c2ccccc2)C(c2ccc(-c3cc(Cl)ccc3Cl)o2)NC1=O (stereo not given),3.0,35.5*,-2.1,-0.2,5.0,7.5
O=C(O)c1ccc(COc2ccccc2C=C2C(=O)c3ccccc3C2=O)cc1,0.5,-1.3,12.2,29.5*,-1.4,7.0
CCNc1nc(NCC)nc(NN=Cc2ccc(OC)cc2)n1,2.9,x,x,x,x,x
N#CC(=NO)c1nc(-c2ccccc2)cs1,6.0,x,x,x,x,x
COc1ccc(-c2[nH]c(-c3ccc(Cl)cc3)nc2SCC(=O)Nc2nccs2)cc1,1.0,9.4,-7.8,11.5*,9.7,1.1
FC(F)Sc1ccc(NC(=S)NC2CCCCC2)cc1,4.0,4.7,-9.4,15.1*,1.3,1.9
O=C(Nc1ccc(Cl)c(Cl)c1)Nc1cc(S(=O)(=O)N2CCOCC2)ccc1N1CCCC1,0.9,3.3,-35.2,11.2*,-1.5,3.3
O=C(CSCc1ccc(Cl)cc1)Nc1nccs1,1.4,3.2,8.9,1.4,8.3,27.7*
CSc1ccccc1NC(=O)NCCCl,0.8,-3.2,-7.4,242.5*,6.4,-5.4
Clc1cccc(NCc2nnc(SCc3ccccc3)o2)c1,1.3,0.9,6.6,-16.2,7.9,8.4
COc1ccc(-c2coc3cc(O)cc(O)c3c2=O)cc1OC,4.0,3.0,-2.6,-14.7,8.5,2.2
CC1CCN(c2cc(N3CCOCC3)c(F)cc2[N+](=O)[O-])CC1,0.8,10.8,7.7,14.6*,6.5,-4.7
CN(C)C(=O)NC1CCCCCCCCCCC1,-2.0,-1.2,0.9,1.4,11.8,36.4*
CC(=NOC(=O)c1c(-c2c(Cl)cccc2Cl)noc1C)c1cnccn1,2.4,x,x,x,x,x
CCC(=O)Nc1ccc(-c2ccc(NC(=O)CC)c(OC)c2)cc1OC,3.3,5.8,-2.0,-0.9,2.4,5.6
CC(C)(C)c1cc(C(=O)NN=Cc2ccncc2)n[nH]1,4.4,x,x,x,x,x
COc1ccc(Nc2ncnc3sc(-c4ccccc4)cc23)cc1OC,-233.4,31.8*,-31.5,12.6*,31.9*,17.7
Clc1ccc2nc(CSc3nnc(-c4c[nH]c5ccccc45)o3)cn2c1,6.0,x,-3.7,-7.1,1.0,3.3
O=C(Nc1ccc(Cl)cc1F)c1cc(S(=O)(=O)N2CCCCC2)ccc1F,-0.5,7.3,-1.8,13.4*,17.3,2.3
NC(=O)c1ccc(NC(=O)COC(=O)c2ccc3c(c2)OCCO3)cc1,3.2,0.3,18.2,-1.1,11.2,4.7
CCNc1nc(NCC)n2c(SCC(=O)O)nnc2n1,34.1*,-1.9,-4.3,2.3,3.4,5.5
O=C1N/C(=N/N=Cc2ccc(F)cc2)SC1c1ccccc1 (stereo not given),4.4,x,x,x,x,x
O=C(O)c1cc(NC(=O)c2ccc([N+](=O)[O-])cc2)cc(NC(=O)c2ccc([N+](=O)[O-])cc2)c1,7.2,3.4,2.9,-7.1,5.0,15.0
COc1ccc(C2=NOC(C(=O)NCc3ccco3)C2)cc1 (stereo not given),-1.8,2.7,-5.7,11.2*,6.4,0.5
